Results from different studies.
Each line is one published result; the experiments were not run side by side.
MAPK14: Mitogen-activated protein kinase 14 (MAPK14, Homo sapiens, UniProt Q16539)
MAPK14 T106M: Mitogen-activated protein kinase 14 (MAPK14, Homo sapiens, UniProt Q16539, T106M)

CC(C)(C)c1nc(-c2cccc(NS(=O)(=O)c3c(F)cccc3F)c2F)c(-c2ccnc(N)n2)s1 gave a remaining activity of 111% (MAPK14; enzyme activity, inhibitor, radiometric; 1 µM).
The remaining signal of CSc1nc(-c2ccnc(N[C@@H](C)c3ccccc3)c2)c(-c2ccc(F)cc2)[nH]1 (racemic) is reported as 7.64% (MAPK14; cell-free assay; 0.5 µM).
With Cc1cc(NC(=O)c2cccc(S(F)(F)(F)(F)F)c2)cc(-n2ccn3nc(-c4cccnc4)cc23)c1 the remaining binding was 100% (MAPK14; cell-free assay, competition with immobilised ligand; 1 µM).
The remaining activity of FC(F)c1nc2ccccc2n1-c1nc(N2CCOCC2)nc(N2CCOCC2)n1 is reported as 89% (MAPK14; enzyme activity, inhibitor; 10 µM).
With c1nc2c(Nc3ccc4c(c3)OCCO4)nc(Nc3ccc4c(c3)OCCO4)nc2[nH]1 the activity vs control was 90% (MAPK14; enzyme activity, inhibitor; 10 µM).
The activity vs control of COc1cc(/C=C/C(=O)CC(=O)/C=C/c2ccc(O)c(OC)c2)ccc1O is reported as 104% (MAPK14; enzyme activity, inhibitor; 1 µM).
For Nc1nc(NC2CCCCC2)sc1C(=O)c1ccccc1, the remaining activity was 24% (MAPK14; enzyme activity, inhibitor; 10 µM).
CC(C)(O)[C@H]1CC[C@H](Nc2ccc3ncc(-c4cccc(C(F)(F)F)c4)n3n2)CC1 has a remaining activity of 86.4% (MAPK14; enzyme activity, inhibitor; 1 µM).
Nc1ncnc2occ(-c3ccc(NC(=O)Nc4cc(C(F)(F)F)ccc4F)cc3)c12 gave a remaining signal of 0% (MAPK14; cell-free assay, inhibitor; 20 µM).
With CC1=C(C#N)[C@@H](c2ccc3[nH]nc(C)c3c2)C(C#N)=C(c2ccc(Cl)cc2)N1 the remaining binding was 100% (MAPK14; cell-free assay, competition with immobilised ligand; 1 µM).
For Cc1ccc(Nc2nccc(N(C)c3ccc4c(C)n(C)nc4c3)n2)cc1S(N)(=O)=O, the inhibition was 4% (MAPK14 T106M; enzyme activity, inhibitor; 0.3 µM).
With COc1cc(Nc2cnc(C#N)c(O[C@H](C)CN(C)C)n2)ncc1-c1cnn(C)c1 the remaining activity was 85% (MAPK14; enzyme activity, inhibitor, radiometric; 10 µM).
With c1ccc(CNc2nc(N3CCOc4ccccc43)nc3c2CCCC3)cc1 the inhibition was 6.3% (MAPK14; target engagement in cells, inhibitor, chemoproteomics; 20 mM).
CN(C)C1CCN(CC#Cc2nn(C3CCCC3)c3nc(NCc4ccccc4)ncc23)C1 (stereo not shown) has an inhibition of 8% (MAPK14; enzyme activity, inhibitor, FRET; 0.1 µM).
CNC(=O)c1cc(Oc2ccc(NC(=O)Nc3ccc(Cl)c(C(F)(F)F)c3)cc2)ccn1 gave an inhibition of 84% (MAPK14; enzyme activity, inhibitor; 10 µM).
Cc1cnc(NC2CCOCC2)nc1-n1cnc(C(=O)NC(CN)c2cc(F)cc(Cl)c2)c1 (stereo not shown) gave a remaining activity of 77% (MAPK14; enzyme activity, inhibitor, radiometric; 1 µM).
With Cc1cc(-n2nc(Cc3cc(F)cc(C(F)(F)F)c3)nc2C)ccc1C(N)=O the remaining binding was 95% (MAPK14; cell-free assay, competition with immobilised ligand; 1 µM).
CCN(CC)CCNC(=O)c1c(C)[nH]c(/C=C2\C(=O)Nc3ccc(F)cc32)c1C gave an inhibition of 5% (MAPK14 T106M; enzyme activity, inhibitor; 0.3 µM).
Cc1nc(Cc2cccc(C(F)(F)F)c2)sc1-c1ccc(C(N)=O)nc1 has a remaining binding of 100% (MAPK14; cell-free assay, competition with immobilised ligand; 1 µM).
For O=C(Nc1cnn(-c2csc(C(=O)NC3COC3)c2)c1)Nc1ccccc1Cl, the remaining activity was 142% (MAPK14; enzyme activity, inhibitor; 5 µM).
With O=C(NC[C@@H]1[C@H]2CN(C(=O)OCc3cc(C(F)(F)F)cc(C(F)(F)F)c3)C[C@@H]12)c1ccc2[nH]nnc2c1 the remaining binding was 100% (MAPK14; cell-free assay, competition with immobilised ligand; 1 µM).
With Oc1ccc(-c2nc(-c3ccncc3)c(-c3ccc(F)cc3)[nH]2)cc1 the remaining signal was 7.42% (MAPK14; cell-free assay; 0.5 µM).
For CSc1cccnc1N1CCN(Cc2nc3ccccc3[nH]2)CC1, the remaining binding was 100% (MAPK14; cell-free assay, competition with immobilised ligand; 1 µM).
Cc1cc(NC(=O)c2cccc3cc(-c4cccc5[nH]nc(N)c45)ccc23)ccc1F gave an activity vs control of 96% (MAPK14 T106M; enzyme activity, inhibitor; 0.1 µM).
CC(C)(O)c1cncc(-c2nc3ccc(F)cc3n2C2CC2)c1 gave a remaining binding of 100% (MAPK14; cell-free assay, competition with immobilised ligand; 1 µM).
The remaining signal of O=C1NC(=O)c2cc(Nc3ccc(F)cc3)c(Nc3ccc(F)cc3)cc21 is reported as 88.3% (MAPK14; cell-free assay; 0.5 µM).
COc1ccc2c(c1)O[C@@H](c1ccc(OC)c(OC)c1)C[C@H]2NC(=O)C1(c2ccc3c(c2)OC(F)(F)O3)CC1 gave a remaining binding of 99% (MAPK14; cell-free assay, competition with immobilised ligand; 1 µM).
For Cc1ccc(NC(=O)c2ccc(C)c(C(F)(F)F)c2)cc1C#Cc1nn(C2CCC(O)CC2)c2ncnc(N)c12 (stereo not shown), the remaining activity was 88% (MAPK14 T106M; enzyme activity, inhibitor; 10 µM).
